Redox H2O2 prof = compounds producing H2O2 with reducing agent – biochemical, NIH compound library profiling, artefact control for MLSCN library redox annotation, primary screen; DTT-dependent redox cycling H2O2, phenol red/HRP absorbance; 100% = 100 µM peroxide control, 0% = buffer; activation, % at 10 µM; 200,000 compounds, 0.03% hits; AID 878, 2007;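 active means activation of at least 50% relative to the plate's high and low controls in the primary single-dose screen; inactive means activation below 50%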;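 further: compound incubated with DTT at 0.8 mM final as the reducing agent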
T cruzi repl = inhibitors of intracellular T. cruzi growth, primary screen, luminescence, NIH3T3 host cells; T. cruzi beta-gal in NIH3T3, 90 h; inhibition, % (test concentration not listed); 300,000 compounds, 1.4% hits; AID 1885, 2009;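 active means mean inhibition across valid replicates above about 55%, limit read from the data; inconclusive means mean below that limit but half or more replicates reach it; inactive means mean below it, under half of replicates reach it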;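 further: signal also drops with host cell toxicity which is not excluded here; 0% = plate median of DMSO wells and 100% = zero luminescence signal; higher percent means less beta-gal luminescence so fewer parasites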
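Test system: β-gal T. cruzi (Tulahuen C4) inside NIH/3T3 cells / Quantity: 5,000 cells/well / Measured by: luminescence from GalScreen with 0.05% NP40, read after 60 min / Medium: DMEM plus 2% FBS / Measure: parasite load inhibition, % / Reagent: Tulahuen C4 trypomastigotes, 5000/well / Schedule: co-culture of at least 90 h after 3 h attachment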
Lipid droplet = inhibitors of hepatocyte lipid droplet formation, primary screen, imaging, high-throughput imaging, BODIPY stain. 240,000 compounds, 0.4% hits. inhibition, % at 6.5 µM. AML12 mouse hepatocytes, oleate lipid droplets;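 active means lipid droplet intensity inhibited by at least 50%, with more than 500 cells counted; inconclusive means wells with under 300 cells, treated as cytotoxic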
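Technique: fluorescence imaging, 20x objective, two fields per well / Assay system: AML12 hepatocytes (mouse) / Measure: % inhibition of lipid droplet signal / Doses: 6.5 µM single-point dosing / Incubation: overnight exposure / Reagent: 100 µM oleic acid challenge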
Lmaj promast = Leishmania major promastigote growth inhibition, primary screen; 200,000 compounds, 9% hits; Leishmania major promastigotes, resazurin fluorescence viability; AID 1063, 2008; inhibition, % at 10 µM; in the data active means inhibition above about 50%;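 further: promastigotes grown with compound for 44 hours at 28 °C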
MPTP inh = mitochondrial permeability transition pore inhibitors, primary screen, biochemical, isolated mouse mitochondria, absorbance | Ca2+ swelling absorbance, 30 min | 360,000 compounds, 1.4% hits | inhibition, % at 10 µM | AID 602449, 2012;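 active means inhibition of 50% or more, scaled per plate between neutral and stimulator controls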;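 further: 0% = DMSO wells given calcium and 100% = 1 mM EGTA wells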
The depositor's hits bear a star; ? = inconclusive; . = not tested or not shown. This is one part of a sample in which hits are shown more often than they occur.

SMILES	Redox H2O2 prof	T cruzi repl	Lipid droplet	Lmaj promast	MPTP inh
Oc1c(Cl)cc(CN2CCCCC2)c2cccnc12	.	53	3	.	-14
COc1cccc(-c2csc(N3CCN(C(=S)Nc4cccc(Cl)c4)CC3)n2)c1	-4	20	.	33	37
Nc1cc2c(cc1Br)-c1ccc(F)cc1C2O (stereo unspecified)	.	.	.	.	0
COc1cc(S(=O)(=O)Nc2cccc(C)c2)ccc1N=Cc1c(C)[nH]n(-c2ccccc2)c1=O	0	-10	-8	57*	.
CCc1cc(C(=O)NC2CCCN(Cc3ccccc3F)C2)n(C)n1 (stereo unspecified)	.	-13	-21	.	4
CC(=O)N/C(=C\c1ccccc1)C(=O)OC/C=C/c1ccccc1	.	-10	6	.	3
CN1CCN(CCCNC(=O)c2ccc(/C=C3\Sc4ccccc4N(Cc4ccccc4F)C3=O)cc2)CC1	-1	69*	-32	100*	-5
COc1ccc(NC(=S)Nc2ccc(F)cc2)c(OC)c1	-2	1	.	35	0
Cn1cnnc1Sc1ccc(/C=C/C(=O)c2ccc(O)cc2)cc1[N+](=O)[O-]	0	-31	-3	100*	0
CC(C)CC(=O)NC(NC(=S)Nc1cccc2cccnc12)C(Cl)(Cl)Cl (stereo unspecified)	-8	-2	.	52*	34
COc1ccc(/C=N/Nc2cc(C)nc3ccc(Br)cc23)cc1	.	59*	23	.	21
COC(=O)CCCC(=O)N1CCC(CCC(=O)NCc2ccc(F)cc2)CC1	.	-9	-7	.	-1
CCN(CC)c1ccc(NC(=O)c2ccccc2)cc1S(=O)(=O)Nc1ccccc1OC	0	39	-70	100*	4
CN(c1cccc(NC(=O)CN(c2ccc(Cl)c(Cl)c2)S(=O)(=O)c2ccccc2)c1)S(C)(=O)=O	2	26	-16	18	19
Cn1c(NCCCN2CCOCC2)nc2c1c(=O)n(Cc1ccc(Cl)c(Cl)c1)c(=O)n2C	-2	31	-5	99*	9
CN(Cc1ccccc1)C(=O)c1[nH]cnc1C(=O)Nc1ccccc1F	.	.	.	.	0
O=C(N/N=C/c1ccccc1Cl)c1n[nH]c2c1CCCC2	0	-17	-5	89*	1
COc1ccc(C(=O)N/C(=C/c2ccco2)C(=O)NC2CCS(=O)(=O)C2)cc1 (stereo unspecified)	0	-14	-2	-2	1
COc1ccc2nc3c(cc2c1)c(NC(=O)c1cccs1)nn3CC(C)C	2	?	-46	84*	-2
Cc1ccc(/C=N\NC(=O)c2ccc(Cn3cc(Br)c([N+](=O)[O-])n3)o2)o1	0	74*	4	1	3
CC1CCN(CCCOc2ccc(Br)cc2Cl)CC1	0	34	-8	89*	43
O=C(NNc1cccc(Cl)n1)c1cccnc1Cl	0	-10	8	-6	0
CCOC(=O)N1CCN(S(=O)(=O)c2ccc(Cl)cc2)CC1	.	2	2	.	0
O=C(NCC1(c2ccccc2)CCCC1)c1ccccc1	0	10	-1	2	1
C/C(=N\NC(=O)c1cccc(S(=O)(=O)N2CCCCC2)c1)c1ccc(C)o1	0	.	-1	82*	-2
SMILES	Redox H2O2 prof	T cruzi repl	Lipid droplet	Lmaj promast	MPTP inh
COc1cc(C(=O)ON=C2C3CC4CC(C3)CC2C4)cc(OC)c1OC	.	4	18	.	-2
CC(C)(C)C(=O)NC1(C(F)(F)F)NC(=O)N(CCc2ccccc2)C1=O (stereo unspecified)	.	-2	.	.	1
c1ccc(C[n+]2csc3ccccc32)cc1	2	39	.	-1	-3
Cc1cc(OCCOCCNC(C)C)cc(C)c1Cl	0	39	26	98*	-5
CCOc1ccc(Nc2nc(N(C)c3ccccc3)nc(N)c2[N+](=O)[O-])cc1	.	0	8	.	2
Cc1cc(Cl)c(OCCCNC2CCCC2)c(Br)c1	.	35	-24	.	2
CN(CC1CCOCC1)C(=O)CC1C(=O)NCCN1CC1CCCCC1 (stereo unspecified)	-1	-19	-3	-6	0
CC(=O)N1CCN(CC(=O)Nc2sccc2C#N)CC1	0	7	16	1	1
Cc1cc(C(=O)CCl)c(C)n1-c1c(C)n(C)n(-c2ccccc2)c1=O	0	-41	-5	67*	0
COc1ccc(CCc2nnc(CCC(=O)NCc3ccc4ncccc4c3)o2)cc1	-1	16	4	-3	-1
CC(NC(=O)CCC(=O)c1ccccc1)c1ccc(F)cc1 (stereo unspecified)	.	1	.	.	0
CCCCOC(=O)Nc1nnc(C(C)C)s1	0	64*	-2	-3	-2
O=C(O)c1cc(-n2[nH]c(=O)c3ccccc3c2=O)ccc1Cl	.	-14	-9	.	-2
CN(C)c1ccc(N=Nc2ccccc2C(=O)OCC(=O)NCC2CCCCC2)cc1	0	13	9	97*	2
Cc1ccc(S(=O)(=O)Oc2cccc(/C=N/n3cnnc3)c2)cc1	-1	-9	-24	67*	34
CCN(C(=O)c1c(-c2ccccc2Cl)noc1C)C1CCCCC1	.	10	-11	.	1
CCOC(=O)[C@]12CCCC=C1N(Cc1cccc3ccccc13)C(=O)[C@H](CC(=O)NCCCOC)C2	.	.	.	.	0
Cc1ccc(NC(=O)CCl)cc1S(=O)(=O)N1CCCCCC1	-1	26	6	91*	-2
Cc1cc(Oc2nc3c(C)cccn3c(=O)c2/C=C(\C#N)S(=O)(=O)c2ccccc2)ccc1Cl	2	-17	-25	54*	0
COc1ccc(N=CC2=C(Nc3ccc(OC)cc3)c3c(C)nn(-c4ccccn4)c3CC2)cc1	0	.	.	100*	.
O=C(Nc1ccc2c(c1)OCO2)NC1CCN(Cc2ccccc2)CC1	3	56*	5	78*	1
CN(CC(=O)Nc1ccc(S(=O)(=O)N2CCCC2)cc1)Cc1cccc(Cl)c1Cl	-1	4	-30	99*	7
CC(C)CCSc1nc(N2CCOCC2)c2c(c1C#N)CC(C)(C)OC2	1	67*	.	13	1
CCc1ccccc1S(=O)(=O)Cc1ccc(C(=O)NCc2ccc3c(c2)OCO3)o1	0	21	.	8	0
COc1cccc(S(=O)(=O)NCc2ccc(C(=O)Nc3ccc(Cl)c(Cl)c3)cc2)c1	0	37	2	20	2
Cc1ccccc1NC(=O)N1CCCC(c2nc(-c3ccc(F)cc3)no2)C1 (stereo unspecified)	0	17	.	2	1
O=C(COc1ccc([N+](=O)[O-])cc1)NNC(=O)c1cccnc1	.	-11	-6	.	1
S=C(NCCc1ccccc1)N1CCN(Cc2ccccc2)CC1	0	16	-21	58*	0
O=C(NCc1ccccc1CN1CCCC1)c1ccc(Cl)c(S(=O)(=O)N2CCCC2)c1	.	.	.	.	1
